# Screens: PubChem, several laboratories
# A selection: hits, their analogues and other compounds. The true share with any hit is near 1.1%.
# FXIa inh 1536: blocks human coagulation factor XIa protease activity; inhibition, % at 5 µM; actives 0.14% (n = 220,000); purified FXIa, Boc-Glu-Ala-Arg-AMC fluorogenic substrate; P03951;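 active = inhibition of at least 40%; inactive = inhibition below 40%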;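 note: fluorescence of freed AMC excited at 355 nm; 0% = enzyme without compound and 100% = no enzyme blank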
# FXIIa inh: inhibitors of human coagulation factor XIIa; purified FXIIa, Boc-QGR-AMC fluorogenic substrate, 2 h; P00748; inhibition, % at 5 µM; actives 0.3% (n = 220,000); in the data active = inhibition above about 40%;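 note: 0% = enzyme with no compound and 100% = blank without enzyme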
# TbHK1 inh: T. brucei hexokinase 1 inhibition. inhibition, % at 10 µM. AID 1430. actives 0.11% (n = 220,000). recombinant TbHK1, G6PDH-coupled NADH A340;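 active = inhibition of 50% or more in the single-dose primary screen; inactive = inhibition below 50%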
# thrombin 1536: thrombin (human) inhibition. P00734. alpha-thrombin, Boc-VPR-AMC fluorogenic substrate cleavage. inhibition, % at 5 µM. actives 0.26% (n = 220,000);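 active = inhibition at or above 40%; inactive = inhibition below 40%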;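 note: 0% = enzyme with no compound and 100% = wells without enzyme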
#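 Material: human alpha-thrombin protein. Incubation: reaction at ambient temperature. Technique: fluorescence of released AMC, ex 355 nm, em 460 nm. Control set: no-compound enzyme wells and no-enzyme blanks. Also added: Boc-VPR-AMC substrate, 15 µM final. Buffer or medium: pH 7.5 Tris (50 mM) with NaCl 150 mM, Tween 20 0.05%.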
# hK5 inh: kallikrein 5 (human) inhibition; Q9Y337; recombinant hK5, fluorogenic AMC substrate cleavage; inhibition, % at 5 µM; actives 0.59% (n = 210,000);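 active = inhibition of 40% or more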;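 note: 0% = enzyme controls without compound and 100% = no-enzyme blanks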
# Target sequence (Q9Y337 67-293 limits assumed): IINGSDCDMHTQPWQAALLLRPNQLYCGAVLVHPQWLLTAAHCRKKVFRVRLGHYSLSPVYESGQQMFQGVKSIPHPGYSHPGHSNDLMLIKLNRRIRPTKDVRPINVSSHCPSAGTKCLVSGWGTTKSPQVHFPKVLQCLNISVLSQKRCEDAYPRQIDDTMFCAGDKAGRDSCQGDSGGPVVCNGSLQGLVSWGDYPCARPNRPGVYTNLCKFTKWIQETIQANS
# An asterisk follows results filed as active; / = no result given; ! = not confirmed by another sample.
SMILES,FXIa inh 1536,FXIIa inh,TbHK1 inh,thrombin 1536,hK5 inh
O=C(NN1C(=O)c2ccccc2C1=O)c1ccncc1,0,7,-2,-1,3
CCOC(=O)c1cccc(NC(=O)CCS(=O)(=O)c2ccc(Br)s2)c1,-6,7,-2,6,21
CCN(CC)S(=O)(=O)c1ccc(C)c(NC(=O)COC(=O)c2ccc(C)c(S(=O)(=O)N3CCOCC3)c2)c1,21,20,-12,0,-7
COC(=O)c1cc(C(=O)Nc2ccc(S(N)(=O)=O)cc2)cc([N+](=O)[O-])c1,-4,7,5,-1,-2
Cc1ccc(Cl)cc1NS(=O)(=O)c1c(C)[nH]c(=O)[nH]c1=O,-3,0,-2,104*,30
CCn1c(SCC(=O)Nc2ccccc2OC)nc(O)cc1=O,1,9,-5,0,1
COCCOC(=O)C(C#N)c1nc2ccccc2nc1N1CCN(Cc2ccccc2)CC1 (centres undefined),2,9,-10,-4,4
Cc1ccc2c(c1)NC(=O)C(CC(=O)NCCCN1CCCCC1C)O2 (centres undefined),3,12,-4,13,47*
CCCCCCN1C=CC=C/C1=C\C=C(C#N)C#N,0,4,-11,-9,-1
O=C(NCc1ccccc1)N1CCOCC1,5,8,-5,0,3
CO/N=C/c1ccc(Sc2ccccc2)c([N+](=O)[O-])c1,7,16,-7,6,-11
COc1ccc(NC(=O)Nc2nc(C)cc(C)n2)c(OC)c1,-4,-1,-2,-12,-2
CCN1/C(=C/C=C/c2oc3ccc(-c4ccccc4)cc3[n+]2CC)Oc2ccc(-c3ccccc3)cc21,-3,5,101*,2,0
Fc1ccc(SCCc2ccccn2)cc1,-1,40*!,1,-2,-2
CC1CCC2(CC1)SCC(=O)N2c1ccccc1 (centres undefined),21,24,1,20,91*
CCn1cc(C(=O)NCc2ccc3c(c2)OCO3)c(=O)c2cc(S(=O)(=O)N3CCOCC3)ccc21,-13,-4,-26,93*,-8
CCN(CC)S(=O)(=O)c1cc(C(=O)Nc2nncs2)c(Cl)cc1Cl,3,3,0,15,62*
CCC(=O)n1nc(-c2ccc(OC)cc2)nc1NCc1cccs1,1,7,-3,89*,-5
C/C(=N\NC(=O)c1ccccc1C)c1cccc([N+](=O)[O-])c1,-11,6,-4,3,-19
O=c1c2cc3c(nc2[nH]c(=S)n1-c1ccccc1)CCCC3,-1,4,-14,-9,-6
CCCC(=O)Nc1cccc(-c2nc3ccccc3c(=O)o2)c1,-5,7,-5,-17,-1
C=C(C)CN(CC)C(=O)CC1C(=O)NCCN1CC(C)(C)C (centres undefined),4,6,-6,44*,1
CN(C)CCCNc1ncnc2sc(-c3ccccc3)cc12,0,7,-46,95*,0
CCn1cc(C(=O)NCc2ccc3c(c2)OCO3)c(=O)c2cc(S(=O)(=O)N(C)C)ccc21,5,12,-12,55*,-10
CCC(CC)NC(=O)CCCSc1nc2ccccc2[nH]1,13,14,8,7,7
SMILES,FXIa inh 1536,FXIIa inh,TbHK1 inh,thrombin 1536,hK5 inh
COc1cccc(OC)c1-c1nn2c(-c3ccco3)nnc2s1,8,45*,-5,38,45*
CC(C)(C)c1ccc(SCCc2ccccn2)cc1,0,7,6,-9,-9
COCCNC(=O)C(c1ccc(Cl)cc1)N(CCOC)C(=O)CCC(=O)Nc1nccs1 (centres undefined),-4,0,-3,-6,-4
NC(=O)CC[C@@H]1NC(=O)C(Cc2ccc(O)cc2)NC(=O)c2cc([N+](=O)[O-])cc(F)c2NCCC[C@@H](C(N)=O)NC1=O (some centres undefined),9,15,-15,0,0
O=C(N/N=C/C(Cl)=C/c1ccccc1)c1cnccn1,8,15,-55,3,-9
Cc1cc(NS(=O)(=O)c2ccc(N3C(=O)C4C5C=CC(C5)C4C3=O)cc2)nc(C)n1 (centres undefined),67*,4,3,0,-10
CCc1nc2sccc2c(=O)[nH]1,32,23,7,44*,56*
CCOc1ccc(OCC)c(NC(=O)CCS(=O)(=O)c2ccc(Br)s2)c1,-5,5,11,43*,-4
CC(=O)n1nc(-c2ccccc2)nc1NCc1cccs1,-5,3,-3,97*,-3
NC1=NC2(CCCCC2)N=C(Nc2ccc(Br)cc2)N1,-9,-1,0,-9,-2
Cc1cc(C)n(/N=C/c2ccccc2)c(=O)c1C#N,0,57*,-28,-6,-11
c1ccc(-c2nnc(-c3ccccc3)o2)cc1,4,10,5,-2,-1
COc1ccc(C(=O)n2nc(-c3ccccc3)nc2N)cc1OC,13,10,-2,26,41*
S=C(NCc1ccccn1)Nc1ccc(Cl)cc1,1,18,3,-3,-35
Cc1cccc(NC(=O)CSc2nnc(-c3ccccc3C)o2)c1,-3,0,6,-5,7
O=C(CCn1ccc2ccccc21)NC1CCCc2ccccc21 (centres undefined),-3,7,-3,-3,-17
Cc1ccc2c(c1)NC(=O)C(CC(=O)NCCCN1CCCC1)O2 (centres undefined),0,11,3,-3,6
Cc1cccc(-n2c(O)c(C=Nc3ccc(O)cc3)c3ccccc3c2=O)n1,0,7,-8,1,-5
O=C(NCc1ccccc1)C1=C[C@@H](c2coc3ccccc3c2=O)C[C@@H](OCCCCO)O1,1,14,-1,41*,6
COc1ccc(-c2cc(-c3nnc(COC(=O)CC4CC5CCC4C5)o3)c3ccccc3n2)cc1OC (centres undefined),17,42*,-18,25,24
O=C1C(C=NCCCN2CCOCC2)=C(O)c2ccccc21,1,7,-42,12,59*
CCOc1ccccc1CN1CCC(CO)(CCOc2ccccc2)CC1,1,9,7,-5,0
Cc1ccc(S(=O)(=O)Nc2cccnc2Oc2ccc(Cl)cc2)cc1,17,44*,5,47*,28
COC(=O)c1ccccc1NC(=O)C1CC(=O)N(C2CCCCC2)C1 (centres undefined),1,14,-1,28,64*
CSc1ccc(C(=O)/C=C/c2ccc(N)cc2)cc1,17,6,-24,22,69*
CCOc1ccc(NC(=O)C(C)O)c(NS(=O)(=O)c2ccc(CCNC(C)=O)cc2)c1 (centres undefined),3,-1,-2,104*,79*
C=CCNC(=O)CN(c1ccc(F)cc1)S(=O)(=O)c1ccc(OC)cc1,12,54*,10,-2,4
CN(C)/C=C1\N=C(c2ccccc2)OC1=O,23,6,-59,3,-7
Cc1ccccc1-n1nc(C)c(N=O)c1N,5,13,-5,-1,1
O=C(/C=C/c1cccc(Cl)c1)Nn1c(-c2cccs2)nc2ccccc2c1=O,-7,-1,-17,-9,-7
